CHRM1 PAM = human CHRM1 positive allosteric modulation; P11229; CHO-K1 hM1, Fluo-8 calcium fluorescence, ACh EC20; 0% = ACh EC20, 100% = maximal ACh; activation, % at 3 µM; 0.088% of 360,000 active; in the data active means activation above about 19%, passing the limit was not always enough
TAAR1 antag = human TAAR1 antagonism; CHO RD-HGA16 TAAR1, Fluo-8 calcium fluorescence, antagonist; inhibition, % at 3 µM; 1.5% of 360,000 active; AID 624466;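 active means inhibition above a per-plate cutoff, the mean inhibition of test compounds on that plate plus 3 SD, cut at about 49% in these data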
Target sequence (Q96RJ0 whole entry, looked up): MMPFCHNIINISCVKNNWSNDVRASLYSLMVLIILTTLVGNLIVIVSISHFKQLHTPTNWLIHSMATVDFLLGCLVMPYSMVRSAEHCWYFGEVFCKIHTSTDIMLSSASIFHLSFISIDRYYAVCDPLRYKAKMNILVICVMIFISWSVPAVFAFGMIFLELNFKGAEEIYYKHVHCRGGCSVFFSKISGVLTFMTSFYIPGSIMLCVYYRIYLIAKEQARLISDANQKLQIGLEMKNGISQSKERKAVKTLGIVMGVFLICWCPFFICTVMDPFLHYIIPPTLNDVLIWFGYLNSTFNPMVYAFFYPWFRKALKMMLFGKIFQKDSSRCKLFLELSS
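Test system: RD-HGA16 CHO cells with stable hTAAR1 and Gα16 / Probe or stimulus: EC80 β-phenethylamine stimulus / Times: seeding 17-24 h prior, 75-min 37 °C, 30-min RT dye loading / Detection: Fluo-8 calcium-sensitive fluorescence / Read-out basis: % inhibition scaled between DMSO and EC80 PEA controls / Repeats: singlicate, one well per test compound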
TAAR1 agonist = human TAAR1 agonism. CHO RD-HGA16 TAAR1, Fluo-8 calcium fluorescence; vehicle wells 0%, saturating PEA agonist 100%. Q96RJ0. activation, % at 3 µM. AID 624467. 0.99% of 360,000 active;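 active means activation above the mean activation of all test compounds in the run plus 3 SD, cut at about 38% in these data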
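System: CHO-derived RD-HGA16 cells with stable Gα16 and human TAAR1 / Times: 17-24 h plating, Fluo-8 75 min 37 °C, 30 min RT / Technique: calcium-sensitive Fluo-8 signal, excitation 470-495, emission 515-575 nm / Measure: % activation relative to PEA EC100 response / Benchmarks: DMSO and PEA EC100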
CHRM1 agonist = activates human CHRM1 receptor | CHO-K1 hM1, Fluo-8 calcium fluorescence, agonist mode; 0% DMSO, 100% acetylcholine EC100 | activation, % at 3 µM | 0.33% of 360,000 active | AID 588814;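 active means activation above the run's mean compound activation plus 3 SD, cut at about 16% in these data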;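 further: peak over basal fluorescence ratio within a 140 s kinetic read after compound addition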
M1 antag = human CHRM1 antagonism; P11229; CHO-K1 hM1, Fluo-8 calcium fluorescence, ACh EC80 antagonist; inhibition, % at 3 µM; 1.3% of 360,000 active;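 active means percent inhibition above its own plate's cutoff, namely the mean of that plate's compound wells plus 3 SD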;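 further: peak over basal fluorescence ratio during 140 s after agonist addition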
nonsel antag count = counter-screen for TAAR1 antagonists: nonselective antagonists. inhibition, % at 3 µM. AID 651780. 77% of 2,400 active. counterscreen cell line, calcium fluorescence, antagonist mode. shares compounds with TAAR1 antag; in the data active means inhibition above about 22%;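 further: CHO-Ga16 host cells stimulated with ATP at an EC80 level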
TAAR1 ant conf = confirmation of human TAAR1 antagonists; TAAR1-expressing cells, fluorescence antagonist read-out; inhibition, % at 3 µM; AID 651785; 40% of 2,400 active; shares compounds with TAAR1 antag; in the data active means inhibition above about 49%;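 further: CHO-Ga16 host cells challenged with agonist PEA near its EC80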
Ga16 ag counter = nonselective Ga16 agonist in TAAR1 antagonist counter-screen. shares compounds with TAAR1 antag. Ga16-expressing cells, calcium fluorescence, agonist counterscreen. activation, % at 3 µM. 18% of 2,400 active. AID 651953; in the data active means activation above about 12%
TAAR1 ag count = activates human TAAR1 in antagonist counter-screen. shares compounds with TAAR1 antag. hTAAR1 cell line, fluorescence activation, agonist mode. activation, % at 3 µM. 2% of 2,400 active. AID 651955; in the data active means activation above about 37%;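 further: CHO cells stably expressing TAAR1 with calcium dye readout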
Hits are given with their value; i = inactive; nt = no result given. Sampled rows, rich in hits. Any-hit rate of the full collection: about 3.4%.

SMILES	CHRM1 PAM	TAAR1 antag	TAAR1 agonist	CHRM1 agonist	M1 antag	nonsel antag count	TAAR1 ant conf	Ga16 ag counter	TAAR1 ag count
COc1ccc(-c2cc(C(=O)NCCCN3CCCC3=O)c3ccccc3n2)cc1	i	50	i	i	i	i	i	i	i
CCCCS(=O)(=O)N1CCCc2nc(CC)c(CC)cc21	nt	i	i	nt	nt	nt	nt	nt	nt
COc1ccc(C(=O)Nc2ccc3c(c2)CCCN3C(=O)c2cccs2)c(OC)c1	i	54.7	i	i	i	25.9	i	i	i
COc1ccccc1CN(C)C(=O)c1cc(-c2cccs2)nc2ccccc12	i	70	i	i	27	37	56	i	i
CCOC(=O)[C@@H]1CSCCS(=O)(=O)N1Cc1ccc(C(F)(F)F)cc1	nt	i	i	nt	nt	nt	nt	nt	nt
CC(=O)N1CCN(c2ccccc2NC(=O)c2ccc(-c3cccc([N+](=O)[O-])c3)o2)CC1	i	66.4	i	i	i	27.5	49.2	i	i
COc1cc(/C=C(\C#N)C(=O)NCCc2ccccc2)cc(OC)c1O	i	i	i	i	i	nt	nt	nt	nt
CCOc1ccc(C(C(=O)NCC2CCCO2)N(CCc2cccc(C)c2)C(=O)c2snc(C(N)=O)c2N)cc1 (stereo unspecified)	i	67	i	i	i	34	53	16	39
CCOc1ccc(/C=C(\C#N)C(=O)c2c(C)[nH]c3ccccc23)cc1OC	i	57.9	i	i	i	i	i	i	i
COc1ccc(C(CCNCc2ccccc2)c2ccc(F)cc2)cc1 (stereo unspecified)	i	i	i	i	i	nt	nt	nt	nt
CN(C)c1ccc(C(C(=O)NCC2CCCO2)N(Cc2ccccc2)C(=O)c2snc(C(N)=O)c2N)cc1 (stereo unspecified)	i	65	i	i	26	33	57	13	i
COc1cc(/C=C(\C#N)c2nc3ccccc3[nH]2)ccc1Oc1ccc([N+](=O)[O-])cn1	i	84	i	i	i	50	65	i	i
COc1cccc(N2CCN(C(=O)CCCCCNc3nc(=S)[nH]c4ccccc34)CC2)c1	i	58.7	i	i	i	i	i	i	i
Cc1c(CN2CCN(c3ncc(Cc4ccccc4)cn3)CC2)c(=O)n(-c2ccccc2)n1C	nt	i	i	nt	nt	nt	nt	nt	nt
CCCCN1C(=O)C(CC(=O)NCC2CCCCC2)CC(C(=O)N2CCCCCC2)=C1C (stereo unspecified)	nt	i	i	nt	nt	nt	nt	nt	nt
COc1ccc(OC)c(CCNC(=O)c2ccc3c(c2)N(Cc2ccccc2)CCS3)c1	i	i	i	i	i	nt	nt	nt	nt
CCOC(=O)c1ccc(NC(=O)C2CCCN(S(=O)(=O)c3ccc(F)cc3)C2)cc1 (stereo unspecified)	i	67.0	i	i	47.7	39.5	62.4	12.7	i
CCOc1ccc(/C=C2/SC(=O)NC2=S)cc1	i	i	i	i	i	nt	nt	nt	nt
C#CCN(C[C@H]1[C@H](OC(=O)NCc2ccc(OC)c(OC)c2)[C@H](OC(=O)NCc2ccc(OC)c(OC)c2)C[C@@H](C(=O)OC)[C@H]1C(=O)OC)S(=O)(=O)c1ccc(C)cc1	i	58	i	i	i	27	i	i	i
CCc1nc(NCCO)c(C#N)c2c1CSC(C)(C)C2	i	59.0	i	i	i	30.8	50.7	i	i
OCC(CCc1c[nH]c2ccccc12)c1c[nH]c2ccccc12 (stereo unspecified)	nt	52.5	i	nt	nt	24.1	i	i	i
COc1cc2c(c(OC)c1OC)C1(CCCCC1)CC2NC(=O)c1ccncc1 (stereo unspecified)	nt	i	i	nt	nt	nt	nt	nt	nt
CCOC(=O)C(C#N)(Cc1ccc2ccccc2n1)Cc1ccc2ccccc2n1	i	64.5	i	i	i	29.6	i	i	i
CCCOc1cccc(C(=O)N(Cc2ccco2)C2CCS(=O)(=O)C2)c1 (stereo unspecified)	i	101.7	i	i	i	i	i	i	i
c1ccc(-c2c(-c3ccccc3)n(Cc3ccco3)c3ncnc(NCCCn4ccnc4)c23)cc1	i	60.5	i	i	i	25.4	i	22.2	39.8
SMILES	CHRM1 PAM	TAAR1 antag	TAAR1 agonist	CHRM1 agonist	M1 antag	nonsel antag count	TAAR1 ant conf	Ga16 ag counter	TAAR1 ag count
COC(=O)c1ccc2nc(-c3ccc(Cl)cc3)c(Cc3ccccc3)n2c1	nt	i	i	nt	nt	nt	nt	nt	nt
O=C(Nc1nc2ccsc2c(=O)s1)c1ccco1	i	i	i	i	i	nt	nt	nt	nt
CN(Cc1cnn(C)c1)C(=O)c1cc(COc2c(F)cccc2F)on1	i	105.2	i	i	i	i	i	i	i
CC(C)(C)NC(=O)C(c1ccc(C(F)(F)F)cc1)n1c(=O)c(-c2ccco2)nc2ccccc21 (stereo unspecified)	nt	i	i	nt	nt	nt	nt	nt	nt
Nc1nc(CN2CCN(C(c3ccccc3)c3ccccc3)CC2)nc(Nc2ccccc2)n1	i	i	i	i	i	nt	nt	nt	nt
COc1cc(/C=N/Nc2nc(Nc3ccccc3)nc(-n3nc(C)cc3C)n2)cc(OC)c1OC	i	64.5	i	i	25.9	24.1	i	i	i
CC1(C(=O)NS(=O)(=O)c2ccccc2Cl)CCN1C(=O)CC1CC1 (stereo unspecified)	i	i	i	i	i	nt	nt	nt	nt
COc1ccc(COC(=O)C2CCN(S(=O)(=O)c3ccc(C)cc3)CC2)cc1	i	i	i	i	i	nt	nt	nt	nt
CCOc1ccc(-n2c(C)cc(/C=N\NC(=O)CC(=O)NC3CCCCC3)c2C)cc1	i	57.2	i	i	i	25.0	i	i	i
COc1ccc(C(CNC(=O)c2ccc(S(=O)(=O)N(C)C)cc2)N(C)C)cc1 (stereo unspecified)	i	i	i	i	i	nt	nt	nt	nt
CCCCCCCC[n+]1cccc(C(=O)N(CC)CC)c1	i	i	i	i	i	nt	nt	nt	nt
O=C(Nc1cccc(/C=C/c2ccccn2)c1)c1ccc(-n2cncn2)c([N+](=O)[O-])c1	i	72.6	i	i	20.4	40.2	60.9	13.9	i
Cc1[nH]c2ccccc2c1C(=O)COC(=O)Cn1c(C(F)(F)F)nc2ccccc21	i	64	i	i	i	37	54	13	i
Cc1csc(N2CCN(c3cc4nc(-c5ccncc5)[nH]c4cc3Cl)CC2)n1	i	58.5	i	i	i	29.9	i	i	i
Cn1c(=O)c2c(c3ccccc31)OC(C)(C)C=C2	nt	i	i	nt	nt	nt	nt	nt	nt

Screening results: PubChem BioAssay, The Scripps Research Institute Molecular Screening Center
